Rce1 inhib – yeast Ras-converting enzyme inhibition | Q03530 | yeast membranes, quenched prenylated peptide cleavage fluorescence | calls only | 290,000 compounds, 0.27% hits | AID 2563;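 active = fall in fluorescence gain of 50% or more versus controls, with final raw signal at or below 3038400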;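 note: plate controls were neutral control wells for no effect and wells lacking membranes for full effect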
VLA-4 inh – inhibition in a human VLA-4 binding assay. P13612. VLA-4 expressing cells, ligand binding flow cytometry. inhibition, % (about 7 µM as worked out from the volumes in the protocol). 330,000 compounds, 0.2% hits. AID 2557; in the data active = inhibition above about 50%
TAAR1 agonist – agonists of human TAAR1; 360,000 compounds, 0.99% hits; CHO RD-HGA16 TAAR1, Fluo-8 calcium fluorescence; vehicle wells 0%, saturating PEA agonist 100%; activation, % at 3 µM;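 active = activation above the mean activation of all test compounds in the run plus 3 SD, cut at about 38% in these data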
Target sequence (Q96RJ0 whole entry, looked up): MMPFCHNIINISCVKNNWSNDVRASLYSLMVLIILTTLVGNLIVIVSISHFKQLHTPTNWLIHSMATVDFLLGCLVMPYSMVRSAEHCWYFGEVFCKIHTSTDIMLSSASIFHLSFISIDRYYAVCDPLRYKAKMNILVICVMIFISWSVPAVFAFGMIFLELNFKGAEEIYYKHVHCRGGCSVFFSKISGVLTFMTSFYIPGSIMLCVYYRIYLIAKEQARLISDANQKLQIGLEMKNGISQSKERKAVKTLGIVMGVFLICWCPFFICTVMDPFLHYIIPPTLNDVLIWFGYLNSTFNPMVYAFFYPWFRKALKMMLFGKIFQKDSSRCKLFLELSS
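Benchmarks: low control DMSO, high control PEA (EC100); System: CHO RD-HGA16 cells carrying human TAAR1 plus Gα16; Detection: Fluo-8 fluorescence, 5 s baseline then 140 s kinetic read; Schedule: 17-24 h plating, Fluo-8 75 min 37 °C, 30 min RT; Read-out basis: % activation from peak over basal fluorescence ratio, DMSO-to-PEA scaled.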
Platelet DG rel – modulates dense granule release in human platelets. inhibition, %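 (compounds screened at 7.5 µM in platelet-rich plasma)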. 300,000 compounds, 0.22% hits. AID 1663. human platelet-rich plasma, SFLLRN dense granule ATP release, luminescence;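 active = mean replicate score, as percent of positive control, at or above 50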
TAAR1 antag – human TAAR1 antagonism | Q96RJ0 | CHO RD-HGA16 TAAR1, Fluo-8 calcium fluorescence, antagonist | inhibition, % at 3 µM | 360,000 compounds, 1.5% hits | AID 624466;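 active = inhibition above a per-plate cutoff, the mean inhibition of test compounds on that plate plus 3 SD, cut at about 49% in these data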;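 note: 0% = DMSO plus EC80 beta-PEA response and 100% = DMSO alone without agonist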
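Material: CHO RD-HGA16 cells bearing hTAAR1; compound dosing: one-point dosing, 3 µM nominal final; schedule: dye loading 75 min at 37 °C, then 30 min room temperature; measured by: calcium fluorescence with Fluo-8; control set: vehicle and agonist controls; replication: n of 1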
VLA-4 allo CP – human VLA-4 allosteric modulation in cherry picked compounds; U937 cells, HUTS-21 LIBS mAb binding, flow cytometry; LDV ligand present at threefold Kd; 1,300 compounds, 2% hits; inhibition, % at 6.7 µM; shares compounds with VLA-4 inh; AID 2813; in the data active = inhibition above about 40%;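 note: 0% = ligand without compound and 100% = no ligand background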
* = called active by the depositor; i = inactive; / = no result given. Compounds with a hit are over-represented: about 2.6% of the library has one in this group of screens.

SMILES | Rce1 inhib | VLA-4 inh | TAAR1 agonist | Platelet DG rel | TAAR1 antag | VLA-4 allo CP
Cc1ccc(C2(C)NC(=O)N(CC(=O)Nc3cccnc3Cl)C2=O)cc1 (centres undefined) | i | 0 | 6 | 1 | 14 | /
COc1ccc2oc3c(ccc[n+]3C)c(=O)c2c1 | / | / | 0 | / | 0 | /
O=C(OCc1cn([C@H]2C[C@H](c3ccc(Cl)cc3)N(C(=O)C3CCCCC3)C[C@@H]2O)nn1)c1ccccc1 | / | / | 3 | / | 44 | /
O=C(NC(=S)NNC(=O)c1ccccc1O)c1ccco1 | i | 35 | 12 | -7 | -12 | /
CCCCCCNC1=NCCS1 | i | 53* | 4 | -15 | 19 | -2
CCOC(=O)[C@@H]1[C@H]2COc3ccccc3[C@@H]2N2C(=O)N(c3ccc(OC)cc3)C(=O)[C@@]12C | i | -6 | 3 | 8 | -14 | /
O=C(c1cc(-c2ccc(Cl)cc2)n(-c2ccc(Cl)cc2)n1)N1CCOCC1 | i | 92* | 14 | 2 | 7 | 5
CC(=O)Nc1cccc(C(=O)Nc2ccc(S(=O)(=O)N3CCCCC3)cc2)c1 | i | 3 | 4 | / | -1 | /
Nc1cc(S(=O)(=O)Nc2ccc(Br)cc2)ccc1Cl | i | -2 | 11 | -2 | -2 | 6
COc1ccc(S(=O)Cc2ccc(C(=O)N3CCN(c4cccc(C)c4C)CC3)o2)cc1 (centres undefined) | i | -6 | / | 4 | / | /
COc1ccc(N=c2ssnc2Cl)cc1 | i | -10 | / | -2 | / | /
CN(CC(=O)Nc1ccc(N2CCOCC2)cc1)CC(=O)Nc1ccc(C(F)(F)F)cc1 | i | -4 | 7 | / | -22 | /
O=[N+]([O-])c1cc2c(cc1C=Nc1ccccc1)OCO2 | i | 50* | / | -2 | / | -2
CCn1ccnc1CN(C)Cc1cn(C)nc1-c1ccccc1F | i | 43 | 2 | 2 | -14 | -4
CN(C)c1ccc(-c2sc(Nc3ccccc3)n[n+]2-c2ccc(F)cc2)cc1 | i | i | 18 | 2 | 17 | /
Cc1ccc(S(=O)(=O)/N=C(/c2ccc(F)cc2)N2CCCC2)cc1 | / | 6 | -1 | 2 | 5 | /
CC(C)(C)Cc1c(-c2ccc(F)cc2)nc2ccc(Br)cn12 | / | / | -1 | / | -7 | /
CCOC(=O)/C=C1/SCC(=O)N1CCOc1cccc(Br)c1 | / | / | 1 | / | -16 | /
Cc1ccc(-c2nc(SC(C)C(=O)N3CCCC3)n[nH]2)cc1 (centres undefined) | i | -1 | -1 | -2 | -14 | /
Cc1cc(NC(=O)Nc2ccccc2F)ccc1Br | i | 66* | 14 | -4 | 66* | 4
CN(C)c1ccc(C(=O)OCC(=O)Nc2ccc(S(N)(=O)=O)cc2)cc1 | i | 1 | 12 | -6 | 17 | 2
O=C(CNc1cccc(S(=O)(=O)N2CCOCC2)c1)N1CCc2ccccc21 | i | / | 0 | -1 | -6 | /
COC(=O)Cc1cc(=O)n2c(nc3ccccc32)[nH]1 | i | 4 | 2 | -7 | -4 | /
CCc1nc2ccc(C(=O)NCc3ccc4c(c3)OCO4)cn2c1N(CCC(C)C)CCN(C)C | / | / | 4 | / | -3 | /
O=C(NCc1cccnc1)c1ccc(COc2ccc(Cl)cc2Cl)o1 | i | -5 | 6 | 4 | 4 | /
SMILES | Rce1 inhib | VLA-4 inh | TAAR1 agonist | Platelet DG rel | TAAR1 antag | VLA-4 allo CP
Cc1cccnc1C(NC(=O)C1CCN(CCCOc2ccc(F)cc2)CC1)c1ccccc1 (centres undefined) | / | / | 3 | / | -5 | /
COc1ccc(C(=O)c2c3ccccc3[n+]([O-])n2CCC(N)=O)cc1 | i | 55* | 2 | -6 | 13 | 7
O=C(O)c1ccc(COc2ccccc2[N+](=O)[O-])o1 | i | 8 | 3 | 1 | -12 | /
CN(CC(=O)Nc1ccc(F)cc1)C(=O)COC(=O)c1ccccc1 | i | 50* | 3 | 8 | 6 | 0
COc1ccc(C2C3=C(CC(C)(C)CC3=O)Oc3ncn(CCCn4ccnc4)c(=N)c32)cc1 (centres undefined) | i | 90* | 9 | 19 | -6 | 8
O=C(c1ccccc1)N1CCN(C(=O)c2ccc([N+](=O)[O-])cc2)CC1 | i | 42 | 2 | 3 | 1 | -2

Screening results (PubChem)
